Converted amounts (≈) assume the structure as drawn. Blank lines part the entries; values can stand above or below the compound they belong to.
Assays:
Cryptococcus neoformans [1] = assay: Antifungal activity against Cryptococcus neoformans ATCC 36556 assessed as growth inhibition after 48 hrs by broth microdilution relative to control; type: functional
Outline: (§1)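 Broth microdilution against yeast; incubation at 35 °C for 48 h. Growth read by visual turbidity versus antifungal-free control wells and by absorbance at 530 nm. MIC₅₀ taken as the lowest level giving a prominent visual decrease in turbidity plus >50% growth reduction versus no-antifungal controls. Values in µg/mL; partial inhibition (e.g. 25%) noted where below threshold.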

Candida albicans = assay: Antifungal activity against Candida albicans ATCC 10231 assessed as growth inhibition after 48 hrs by broth microdilution relative to control; type: functional; outline: as §1
Nakaseomyces glabratus [2] = assay: Antifungal activity against Candida glabrata ATCC 48435 assessed as growth inhibition after 48 hrs by broth microdilution relative to control; type: functional; outline: as §1
Cryptococcus neoformans [3] = assay: Antifungal activity against Cryptococcus neoformans ATCC 36556 after 48 hrs by broth microdilution technique; type: functional; conditions: ATCC 36556, 48 h; outline: as §1
[4] = Cytotoxicity against Sylvilagus floridanus CCL68 cells after 24 hrs by MTT assay; type: cell-based
Outline: (§2)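 Tetrazolium (MTT-type) proliferation assay on noncancerous Vero and rabbit skin cells. Compounds diluted in media to 200, 100, 50 and 25 µg/ml; 24 h exposure at 37 °C, 5% CO₂. Dye added for 1–4 h, then stop solution 1 h at room temperature; formazan read at 570 nm. Viability given as % of 1% DMSO no-drug wells; saponin as cell-death control; triplicate, mean ± SD.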

Vero = assay: Cytotoxicity against african green monkey Vero cells after 24 hrs by MTT assay; type: cell-based; conditions: chlorocebus sabaeus; outline: as §2
Nakaseomyces glabratus [5] = assay: Antifungal activity against Candida glabrata ATCC 48435 after 48 hrs by broth microdilution technique; type: functional; conditions: ATCC 48435, 48 h; outline: as §1

SMILES: CC(C)CCC[C@@H](C)[C@H]1CC[C@H]2[C@@H]3CC[C@H]4C[C@@H](O)CC[C@]4(C)[C@H]3CC[C@]12C
growth inhibition (GI) (Cryptococcus neoformans [1]): <50% | growth inhibition (GI) (Candida albicans): <50% | growth inhibition (GI) (Nakaseomyces glabratus [2]): <50%

SMILES: C[C@@H]1CC[C@]2(C[C@H]3C[C@H]4[C@@H]5CC[C@H]6C[C@@H](O[C@@H]7O[C@H](CO)[C@@H](O)[C@H](O)[C@H]7O)[C@H](O)C[C@]6(C)[C@H]5CC[C@]4(C)[C@H]3[C@@H]2C)OC1
growth inhibition (GI) (Cryptococcus neoformans [1]): <50% | growth inhibition (GI) (Candida albicans): <50% | growth inhibition (GI) (Nakaseomyces glabratus [2]): <50%

MIC50 (Cryptococcus neoformans [3]): 32 µg/mL (≈ 79.1 µM)
SMILES: CC(C)CCC[C@@H](C)[C@H]1CC[C@H]2[C@@H]3CC[C@H]4C[C@@H](O)[C@H](O)C[C@]4(C)[C@H]3CC[C@]12C
growth inhibition (GI) (Cryptococcus neoformans [1]): 25% | growth inhibition (GI) (Candida albicans): <50% | growth inhibition (GI) (Nakaseomyces glabratus [2]): <50%

SMILES: C[C@@H]1CC[C@]2(C[C@H]3C[C@H]4[C@@H]5CC[C@H]6C[C@@H](O[C@H]7O[C@H](CO)[C@@H](O[C@H]8O[C@H](CO)[C@@H](O)[C@H](O)[C@H]8O)[C@H](O)[C@H]7O)[C@H](O)C[C@]6(C)[C@H]5CC[C@]4(C)[C@H]3[C@@H]2C)OC1
growth inhibition (GI) (Cryptococcus neoformans [1]): <50% | growth inhibition (GI) (Candida albicans): <50% | growth inhibition (GI) (Nakaseomyces glabratus [2]): <50%

SMILES: C[C@@H]1CC[C@]2(C[C@H]3C[C@H]4[C@@H]5CC[C@H]6C[C@@H](O[C@@H]7O[C@H](CO)[C@@H](O[C@@H]8O[C@H](CO)[C@@H](O)[C@H](O)[C@H]8O)[C@H](O)[C@H]7O)[C@H](O)C[C@]6(C)[C@H]5CC[C@]4(C)[C@H]3[C@@H]2C)OC1
Activity [4]: Non-toxic | Activity (Vero): Non-toxic

MIC50 (Nakaseomyces glabratus [5]): 8 µg/mL (≈ 11 µM) | MIC50 (Cryptococcus neoformans [3]): 4 µg/mL (≈ 5.49 µM)
SMILES: CC(C)CCC[C@@H](C)[C@H]1CC[C@H]2[C@@H]3CC[C@H]4C[C@@H](O[C@@H]5O[C@H](CO)[C@@H](O[C@@H]6O[C@H](CO)[C@@H](O)[C@H](O)[C@H]6O)[C@H](O)[C@H]5O)[C@H](O)C[C@]4(C)[C@H]3CC[C@]12C
Activity [4]: Toxic | growth inhibition (GI) (Candida albicans): <50% | Activity (Vero): Toxic

SMILES: CC(C)CCC[C@@H](C)[C@H]1CC[C@H]2[C@@H]3CC[C@H]4C[C@@H](O[C@@H]5O[C@H](CO)[C@@H](O)[C@H](O)[C@H]5O)CC[C@]4(C)[C@H]3CC[C@]12C
growth inhibition (GI) (Cryptococcus neoformans [1]): <50% | growth inhibition (GI) (Candida albicans): <50% | growth inhibition (GI) (Nakaseomyces glabratus [2]): <50%

SMILES: CC(C)CCC[C@@H](C)[C@H]1CC[C@H]2[C@@H]3CC[C@H]4C[C@@H](O[C@H]5O[C@H](CO)[C@@H](O[C@H]6O[C@H](CO)[C@@H](O)[C@H](O)[C@H]6O)[C@H](O)[C@H]5O)[C@H](O)C[C@]4(C)[C@H]3CC[C@]12C
growth inhibition (GI) (Cryptococcus neoformans [1]): <50% | growth inhibition (GI) (Candida albicans): <50% | growth inhibition (GI) (Nakaseomyces glabratus [2]): <50%

MIC50 (Nakaseomyces glabratus [5]): > 125 µg/mL | MIC50 (Cryptococcus neoformans [3]): > 125 µg/mL
SMILES: CC(C)CCC[C@@H](C)[C@H]1CC[C@H]2[C@@H]3CC[C@H]4C[C@@H](O[C@@H]5O[C@H](CO)[C@@H](O[C@@H]6O[C@H](CO)[C@@H](O)[C@H](O)[C@H]6O)[C@H](O)[C@H]5O)CC[C@]4(C)[C@H]3CC[C@]12C
growth inhibition (GI) (Candida albicans): <50%

SMILES: CC(C)CCC[C@@H](C)[C@H]1CC[C@H]2[C@@H]3CC[C@H]4C[C@@H](O[C@H]5O[C@H](CO)[C@@H](O[C@H]6O[C@H](CO)[C@@H](O)[C@H](O)[C@H]6O)[C@H](O)[C@H]5O)CC[C@]4(C)[C@H]3CC[C@]12C
growth inhibition (GI) (Cryptococcus neoformans [1]): <50% | growth inhibition (GI) (Candida albicans): <50% | growth inhibition (GI) (Nakaseomyces glabratus [2]): <50%

MIC50 (Cryptococcus neoformans [3]): 32 µg/mL (≈ 43.9 µM)
SMILES: CC(C)CCC[C@@H](C)[C@H]1CC[C@H]2[C@@H]3CC[C@H]4C[C@@H](O[C@@H]5O[C@H](CO)[C@@H](O[C@H]6O[C@H](CO)[C@@H](O)[C@H](O)[C@H]6O)[C@H](O)[C@H]5O)[C@H](O)C[C@]4(C)[C@H]3CC[C@]12C
growth inhibition (GI) (Candida albicans): <50% | growth inhibition (GI) (Nakaseomyces glabratus [2]): <50%

MIC50 (Nakaseomyces glabratus [5]): 4 µg/mL (≈ 5.61 µM) | MIC50 (Cryptococcus neoformans [3]): 4 µg/mL (≈ 5.61 µM)
SMILES: CC(C)CCC[C@@H](C)[C@H]1CC[C@H]2[C@@H]3CC[C@H]4C[C@@H](O[C@@H]5O[C@H](CO)[C@@H](O[C@H]6O[C@H](CO)[C@@H](O)[C@H](O)[C@H]6O)[C@H](O)[C@H]5O)CC[C@]4(C)[C@H]3CC[C@]12C
Activity [4]: Non-toxic | growth inhibition (GI) (Candida albicans): <50% | Activity (Vero): Non-toxic

SMILES: CC(C)CCC[C@@H](C)[C@H]1CC[C@H]2[C@@H]3CC[C@H]4C[C@@H](O[C@H]5O[C@H](CO)[C@@H](O)[C@H](O)[C@H]5O)[C@H](O)C[C@]4(C)[C@H]3CC[C@]12C
growth inhibition (GI) (Cryptococcus neoformans [1]): <50% | growth inhibition (GI) (Candida albicans): <50% | growth inhibition (GI) (Nakaseomyces glabratus [2]): <50%

SMILES: CC(C)CCC[C@@H](C)[C@H]1CC[C@H]2[C@@H]3CC[C@H]4C[C@@H](O[C@H]5O[C@H](CO)[C@@H](O)[C@H](O)[C@H]5O)CC[C@]4(C)[C@H]3CC[C@]12C
growth inhibition (GI) (Cryptococcus neoformans [1]): <50% | growth inhibition (GI) (Candida albicans): <50% | growth inhibition (GI) (Nakaseomyces glabratus [2]): <50%

SMILES: CC(C)CCC[C@@H](C)[C@H]1CC[C@H]2[C@@H]3CC[C@H]4C[C@@H](O[C@@H]5O[C@H](CO)[C@@H](O)[C@H](O)[C@H]5O)[C@H](O)C[C@]4(C)[C@H]3CC[C@]12C
growth inhibition (GI) (Cryptococcus neoformans [1]): <50% | growth inhibition (GI) (Candida albicans): <50% | growth inhibition (GI) (Nakaseomyces glabratus [2]): <50%

SMILES: C[C@@H]1CC[C@@]2(OC1)O[C@H]1C[C@H]3[C@@H]4CC[C@H]5C[C@@H](O[C@H]6O[C@H](CO)[C@@H](O)[C@H](O)[C@H]6O)[C@H](O)C[C@]5(C)[C@H]4CC[C@]3(C)[C@H]1[C@@H]2C
growth inhibition (GI) (Cryptococcus neoformans [1]): <50% | growth inhibition (GI) (Candida albicans): <50% | growth inhibition (GI) (Nakaseomyces glabratus [2]): <50%

From ChEMBL document CHEMBL1921697, “Antifungal activity of 2α,3β-functionalized steroids stereoselectively increases with the addition of oligosaccharides” (Bioorg Med Chem Lett, 2011)
